# Measurements collected from several papers.
# Compare with care: the assays were run in different laboratories.
# emrE: emrE (Escherichia coli, UniProt P23895)
# HRH1: Histamine H1 receptor (HRH1, Homo sapiens, UniProt P35367)
# CHRNA9: Neuronal acetylcholine receptor subunit alpha-9 (CHRNA9, Homo sapiens, UniProt Q9UGM1)
# CA9: Carbonic anhydrase 9 (CA9, Homo sapiens, UniProt Q16790)
# MAOB: Amine oxidase [flavin-containing] B (MAOB, Homo sapiens, UniProt P27338)
Structure (SMILES),target,assay,test system,setting,quantity,result
Cc1nccc2c1[nH]c1ccccc12,emrE,"binding, fluorescence",,,Kd,46 µM
CCCCC1CNC2CCc3ccc(OC)cc3C12 (racemic),HRH1,"ligand displacement, radioligand",,,Ki,0.135 µM
CCOC(=O)c1ccc(OC(=O)CCCCCN=C(N)N)cc1,"Urokinase-type plasminogen activator (PLAU, Homo sapiens, UniProt P00749)","enzyme activity, inhibitor",,,IC50,0.0236 µM
CCC[N+]1(CC)CCN(c2ccc(C#N)cc2)CC1,CHRNA9,"ion current, agonist, two-electrode voltage clamp",,oocytes,EC50,1.9 µM
N#C[Se]CCCCOc1ccc2c(-c3ccccc3)cc(=O)oc2c1,CA9,"enzyme activity, inhibitor, stopped-flow",,,Ki,0.211 µM
CC[C@H](C)[C@H](N)C(=O)N1CCC[C@H]1C(=O)N1CCC[C@H]1C(=O)NCC(=O)N[C@H](C(=O)N1CCC[C@H]1C(=O)N[C@@H](Cc1ccc(O)cc1)C(=O)O)C(C)C,MAOB,"enzyme activity, inhibitor, fluorescence",,,IC50,9410 µM
Cc1c(Cl)c(=O)oc2cc(OCCCC[Se]C#N)ccc12,CA9,"enzyme activity, inhibitor, stopped-flow",,,Ki,0.0429 µM
CCC[N+]1(C)CCN(c2ccccc2)CC1,CHRNA9,"ion current, agonist, two-electrode voltage clamp",,oocytes,EC50,60 µM
C[n+]1ccc(-c2cc[n+](C)cc2)cc1,emrE,"binding, fluorescence",,,Kd,73 µM
CN1CC[C@@]2(C)c3cc(OC(=O)Nc4ccccc4)ccc3N(C)[C@@H]12,"Retinaldehyde dehydrogenase 3 (ALDH1A3, Homo sapiens, UniProt P47895)","enzyme activity, inhibitor",,,IC50,< 10 µM
COc1cc2c(cc1OC)CN(CCc1ccc(NC(=O)c3cccc4c(=O)c5cccc(OC)c5[nH]c34)cc1)CC2,HRH1,cell-free assay,,,Ki,> 10 µM
CC1=C(O)C(=O)C=C2C1=CC=C1[C@@]2(C)CC[C@@]2(C)[C@@H]3C[C@](C)(C(=O)O)CC[C@]3(C)CC[C@]12C,"Cytochrome P450 3A5 (CYP3A5, Homo sapiens, UniProt P20815)","binding, BLI",SAS,,Kd,2.07 µM
CC[C@H](C)[C@H](NC(=O)[C@H](C)NC(=O)[C@H](CCC(=O)O)NC(=O)[C@H](Cc1c[nH]cn1)NC(=O)[C@H](CC(C)C)NC(=O)[C@@H](NC(=O)[C@H](Cc1ccccc1)NC(=O)[C@H](CO)NC(=O)[C@@H](NC(=O)[C@H](CC(C)C)NC(=O)[C@H](CC(=O)O)NC(=O)[C@H](CC(C)C)NC(=O)[C@@H]1CCCN1)[C@@H](C)O)C(C)C)C(=O)O,MAOB,"enzyme activity, inhibitor, fluorescence",,,IC50,1900 µM
